Experimental data of several laboratories.
Lines come from different studies, so protocols differ.
Cell line: MDA-MB-231
Effect on: cell growth or viability

| SMILES | method | tested at | time | measurement | result |
| --- | --- | --- | --- | --- | --- |
| O=C(C=Cc1ccccc1)Nc1cccc(-c2ccnc(N3CCOCC3)c2)c1 | MTT | 5 µM |  | inhibition | 49% |
| COc1ccc(COC[C@@](O)(CNCc2ccc(F)cc2)[C@@H]2CC[C@@H](C)C[C@H]2OCc2ccc(OC)cc2)cc1 | MTT | 30 µM | 72 h | inhibition | 99.2% |
| CCc1c(C)c2ccc(OCc3nnc(S)n3N)c(C)c2oc1=O | MTT | 500 µg/mL |  | viability | 2.85% |
| O=C(C=Cc1ccccc1)Nc1cccc(-c2ccnc(N3CCC(CO)CC3)c2)c1 | MTT | 5 µM |  | inhibition | 67.4% |
| C[C@@H]1CC[C@@H]([C@](C)(O)CNCc2ccccc2)[C@H](OCc2ccccc2)C1 | MTT | 30 µM | 72 h | inhibition | 78.9% |
| O=C(C=Cc1cccc(F)c1)Nc1cc(-c2ccnc(N3CCC(O)CC3)c2)ccn1 | MTT | 5 µM |  | inhibition | 78.3% |
| O=C(NO)c1ccc(CNc2ccc(NC3=C(Cl)C(=O)c4cccnc4C3=O)cc2)cc1-c1ccccc1 | MTT |  | 48 h | IC50 | 2.5 µM |
| Cc1c(Cc2ccccc2)c(=O)oc2c(C)c(OCC(=O)NN=Cc3ccco3)ccc12 | MTT | 31.25 µg/mL |  | viability | 15.3% |
| O=C(O)c1ccccc1Nc1cccc(C(F)(F)F)c1 | SRB |  | 48 h | GI50 | > 30 µM |
| Cc1cccc(/C=C/C(=O)Nc2cccc(-c3ccnc(N4CCC(O)CC4)c3)c2)c1 | MTT | 5 µM |  | inhibition | 63.5% |
| CCc1c(C)c2ccc(OCC(=O)NN=Cc3ccc([N+](=O)[O-])cc3)cc2oc1=O | MTT | 250 µg/mL |  | viability | 17.3% |
| O=C(/C=C/c1ccc(F)cc1)Nc1cc(-c2ccnc(N3CCC(O)CC3)c2)ccn1 | MTT | 5 µM |  | inhibition | 63% |
| COc1cc2c3c(n(CCCNCCO)c(=O)c2cc1OC)-c1nc2c(cc1C3=O)OCO2 | MTS |  | 72 h | IC50 | 0.806 µM |
| O=C(CCc1ccccc1)Nc1cc(-c2ccnc(N3CCC(O)CC3)c2)ccn1 | MTT | 5 µM |  | inhibition | 78.9% |
| C=CC(=O)c1cccnc1Nc1cc(C(F)(F)F)ccc1OC | SRB |  | 48 h | GI50 | 10.5 µM |
| C=CC(=O)NC1CCN(c2ncc3ncnc(Nc4ccc(Oc5ccc6c(c5)ncn6C)c(C)c4)c3n2)CC1 |  |  |  | EC50 | 0.328 µM |
| O=[N+]([O-])c1ccc2c(c1)S(=O)(=O)C=C2 | ATP luminescence |  | 72 h | IC50 | 1.3 µM |

| SMILES | method | tested at | time | measurement | result |
| --- | --- | --- | --- | --- | --- |
| C#Cc1nc(C2=C(C)C(O)CC2)cs1 (stereo not drawn) |  |  |  | CC50 | 3.2 µM |
| C[C@@H]1CC[C@@H]([C@](O)(CNCc2ccc(F)cc2)COCc2ccc(F)cc2)[C@H](OCc2ccc(F)cc2)C1 | MTT | 30 µM | 72 h | inhibition | 95% |
| CCNC(=S)NNC(=O)COc1ccc2c(C)c(CC)c(=O)oc2c1C | MTT | 500 µg/mL |  | viability | 9.96% |
| C[C@@H]1CC[C@@H]([C@@](O)(CNCc2cccc3ccccc23)COCc2ccccc2)[C@H](OCc2ccccc2)C1 | MTT | 10 µM | 72 h | inhibition | 83% |
| CC(=NNC(=O)COc1ccc2c(C)c(Cc3ccccc3)c(=O)oc2c1C)c1ccc(Br)cc1 | MTT | 250 µg/mL |  | viability | 22.8% |
| C[C@@H]1CC[C@@H]([C@](C)(O)CNCc2cccc(F)c2)[C@H](OCc2ccccc2)C1 | MTT | 30 µM | 72 h | inhibition | 96.1% |
| Nc1ccccc1NC(=O)c1ccc(CNc2ccc(NC3=C(Cl)C(=O)c4cccnc4C3=O)cc2)cc1 | MTT |  | 48 h | IC50 | 1.07 µM |
| CCc1c(C)c2ccc(OCC(=O)NNC(=S)Nc3ccccc3)c(C)c2oc1=O | MTT | 500 µg/mL |  | viability | 4.23% |
| Cc1cccc(/C=C/C(=O)Nc2cccc(-c3ccnc(N4CCOCC4)c3)c2)c1 | MTT | 5 µM |  | inhibition | 32.2% |
| C=C(COCc1ccc(F)cc1)[C@@H]1CC[C@@H](C)C[C@H]1OCc1ccc(F)cc1 | MTT | 30 µM | 72 h | inhibition | 25% |
| CCOc1ccc2c(C)c(CC)c(=O)oc2c1C | MTT | 1000 µg/mL |  | viability | 2.44% |
| Cc1cc(NC(=O)C=Cc2ccccc2)cc(-c2ccnc(N3CCC(O)CC3)c2)c1 | MTT | 5 µM |  | inhibition | 55% |
| C[C@@H]1CC[C@@H]([C@@](O)(CNCc2ccccc2)COCc2ccccc2)[C@H](OCc2ccccc2)C1 | MTT | 30 µM | 72 h | inhibition | 97% |
| Cn1cc(-n2cnc3c(NCc4nc5cc(Cl)c(Cl)cc5[nH]4)nc(N4CCOCC4)nc32)cn1 |  |  | 5 days | EC50 | 0.0324 µM |
| C[C@@H]1CC[C@@H]([C@@](O)(CNCc2ccccc2)COCc2ccc(F)cc2)[C@H](OCc2ccc(F)cc2)C1 | MTT | 10 µM | 72 h | inhibition | 97.9% |
| COc1cc2c3c(n(CCCNC(C)C)c(=O)c2cc1OC)-c1nc2c(cc1C3=O)OCO2 | MTS |  | 72 h | IC50 | 0.644 µM |
